Several values for one entry are separate records, joined by “and”; a condition that tells them apart may be missing. Identical values can stand only once.
How the values were obtained:
MDA-MB-435 [1] = assay: Inhibition of LCC6-MDR human breast carcinoma cell line growth was determined at 1 uM; No growth inhibition; type: functional, cell-based
MDA-MB-435 [2] = assay: Inhibition of LCC6-MDR human breast carcinoma cell line growth was determined at 5 uM; No growth inhibition; type: functional, cell-based
MDA-MB-435 [3] = assay: Percent reduction of inhibitory concentration against LCC6-MDR human breast cancer cell line at 5 uM concentration; type: functional; details: for Reduction: in the assay text read “at 1 uM concentration” for “at 5 uM concentration”
Method in brief: (§1)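 Paclitaxel was tested against MDR1-transfected LCC6-MDR cells while co-administered with each reversal agent at fixed concentrations (four levels overall). Paclitaxel IC50 was determined under each condition. Percent IC50 reduction, taken as reversal activity, was calculated relative to paclitaxel alone.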

MDA-MB-435 [4] = assay: Percent reduction of inhibitory concentration against LCC6-MDR human breast cancer cell line at 1 uM concentration
MDA-MB-435 [5] = assay: Inhibition of LCC6-WT-human breast carcinoma cell line growth was determined at 10 uM; type: functional
MDA-MB-435 [6] = assay: Cytotoxicity against paclitaxel resistant LCC6-MDR-MDR1 transfected cell line; type: functional, cell-based; details: Homo sapiens
MDA-MB-435 [7] = assay: Inhibition of LCC6-MDR-MDR1 transfected cell line growth was determined at 10 uM; type: functional; details: Homo sapiens
MDA-MB-435 [8] = assay: Cytotoxicity against paclitaxel sensitive LCC6-WT-human breast carcinoma cell line; type: functional, cell-based
MDA-MB-435 [9] = assay: Reversal activity against LCC6-MDR human breast carcinoma cell line; type: functional; method in brief: as §1
MDA-MB-435 [10] = assay: Inhibitory concentration against LCC6-MDR human breast cancer cell line; type: functional, cell-based; method in brief: as §1

## CC(=O)O[C@H]1C(=O)[C@@]2(C)C([C@H](OC(=O)c3ccccc3)[C@]3(O)C[C@H](OC(=O)[C@H](O)[C@@H](NC(=O)c4ccccc4)c4ccccc4)C(C)=C1C3(C)C)[C@]1(OC(C)=O)CO[C@@H]1C[C@@H]2O.O=S(=O)(c1ccc2ccccc2c1)N(CCCCCCNc1ccnc2cc(Cl)ccc12)Cc1ccccc1 (some centres undefined) [listing 1 of 2 here]
MDA-MB-435 [1]
  inhibition: No inhibition
MDA-MB-435 [2]
  inhibition: No inhibition

## CC(=O)O[C@H]1C(=O)[C@@]2(C)C([C@H](OC(=O)c3ccccc3)[C@]3(O)C[C@H](OC(=O)[C@H](O)[C@@H](NC(=O)c4ccccc4)c4ccccc4)C(C)=C1C3(C)C)[C@]1(OC(C)=O)CO[C@@H]1C[C@@H]2O.COc1cc(NC(C)CCCNS(=O)(=O)c2ccc3ccccc3c2)c2ncccc2c1 (some centres undefined) [listing 1 of 2 here]
MDA-MB-435 [1]
  inhibition: No inhibition
MDA-MB-435 [2]
  inhibition: No inhibition

## CC(=O)O[C@H]1C(=O)[C@@]2(C)C([C@H](OC(=O)c3ccccc3)[C@]3(O)C[C@H](OC(=O)[C@H](O)[C@@H](NC(=O)c4ccccc4)c4ccccc4)C(C)=C1C3(C)C)[C@]1(OC(C)=O)CO[C@@H]1C[C@@H]2O.COc1cc(NC(C)CCCNS(=O)(=O)c2ccc3ccccc3c2)c2ncccc2c1 (some centres undefined) [listing 2 of 2 here]
MDA-MB-435 [3]
  IC50 reduction: 97%
  Reduction: 36%

## CC(=O)O[C@H]1C(=O)[C@@]2(C)C([C@H](OC(=O)c3ccccc3)[C@]3(O)C[C@H](OC(=O)[C@H](O)[C@@H](NC(=O)c4ccccc4)c4ccccc4)C(C)=C1C3(C)C)[C@]1(OC(C)=O)CO[C@@H]1C[C@@H]2O.COc1cc(NC(C)CCCN(Cc2ccccc2)S(=O)(=O)c2ccc3ccccc3c2)c2ncccc2c1 (some centres undefined) [listing 1 of 2 here]
MDA-MB-435 [3]
  IC50 reduction: 96%
MDA-MB-435 [4]
  Reduction: 55%

## CC(=O)O[C@H]1C(=O)[C@@]2(C)C([C@H](OC(=O)c3ccccc3)[C@]3(O)C[C@H](OC(=O)[C@H](O)[C@@H](NC(=O)c4ccccc4)c4ccccc4)C(C)=C1C3(C)C)[C@]1(OC(C)=O)CO[C@@H]1C[C@@H]2O.O=S(=O)(c1ccc2ccccc2c1)N(CCCCNc1ccnc2cc(Cl)ccc12)Cc1ccccc1 (some centres undefined) [listing 1 of 2 here]
MDA-MB-435 [3]
  IC50 reduction: 99%
  Reduction: 70%

## COc1cc(NC(C)CCCN(Cc2ccccc2)S(=O)(=O)c2ccc3ccccc3c2)c2ncccc2c1 (centres undefined)
MDA-MB-435 [5]
  inhibition at 10 µM: 0%
MDA-MB-435 [6]
  IC50: > 10000 nM
MDA-MB-435 [7]
  inhibition at 10 µM: 8%
MDA-MB-435 [8]
  IC50: > 10000 nM

## CC(=O)O[C@H]1C(=O)[C@@]2(C)C([C@H](OC(=O)c3ccccc3)[C@]3(O)C[C@H](OC(=O)[C@H](O)[C@@H](NC(=O)c4ccccc4)c4ccccc4)C(C)=C1C3(C)C)[C@]1(OC(C)=O)CO[C@@H]1C[C@@H]2O.COc1cc(NC(C)CCCN(Cc2ccccc2)S(=O)(=O)c2ccc3ccccc3c2)c2ncccc2c1 (some centres undefined) [listing 2 of 2 here]
MDA-MB-435 [1]
  inhibition: No inhibition
MDA-MB-435 [2]
  inhibition: No inhibition

## CC(=O)O[C@H]1C(=O)[C@@]2(C)C([C@H](OC(=O)c3ccccc3)[C@]3(O)C[C@H](OC(=O)[C@H](O)[C@@H](NC(=O)c4ccccc4)c4ccccc4)C(C)=C1C3(C)C)[C@]1(OC(C)=O)CO[C@@H]1C[C@@H]2O.O=S(=O)(c1ccc2ccccc2c1)N(CCCCCCNc1ccnc2cc(Cl)ccc12)Cc1ccccc1 (some centres undefined) [listing 2 of 2 here]
MDA-MB-435 [3]
  IC50 reduction: 99% and 54% and 39%
MDA-MB-435 [9]
  Reversal activity: 99%

## O=S(=O)(c1ccc2ccccc2c1)N(CCCCNc1ccnc2cc(Cl)ccc12)Cc1ccccc1
MDA-MB-435 [5]
  inhibition at 10 µM: 6%
MDA-MB-435 [6]
  IC50: > 10000 nM
MDA-MB-435 [7]
  inhibition at 10 µM: 3%
MDA-MB-435 [8]
  IC50: > 10000 nM

## O=S(=O)(c1ccc2ccccc2c1)N(CCCCCCNc1ccnc2cc(Cl)ccc12)Cc1ccccc1
MDA-MB-435 [6]
  IC50: 2000 nM
MDA-MB-435 [8]
  IC50: 1700 nM

## CC(=O)O[C@H]1C(=O)[C@@]2(C)C([C@H](OC(=O)c3ccccc3)[C@]3(O)C[C@H](OC(=O)[C@H](O)[C@@H](NC(=O)c4ccccc4)c4ccccc4)C(C)=C1C3(C)C)[C@]1(OC(C)=O)CO[C@@H]1C[C@@H]2O.O=S(=O)(c1ccc2ccccc2c1)N(CCCCNc1ccnc2cc(Cl)ccc12)Cc1ccccc1 (some centres undefined) [listing 2 of 2 here]
MDA-MB-435 [1]
  inhibition: No inhibition
MDA-MB-435 [2]
  inhibition: No inhibition

## CC(=O)O[C@H]1C(=O)[C@@]2(C)[C@H]([C@H](OC(=O)c3ccccc3)[C@]3(O)C[C@H](OC(=O)[C@H](O)[C@@H](NC(=O)c4ccccc4)c4ccccc4)C(C)=C1C3(C)C)[C@]1(OC(C)=O)CO[C@@H]1C[C@@H]2O [PACLITAXEL]
MDA-MB-435 [3]
  IC50 reduction: 0%
MDA-MB-435 [6]
  IC50: 612 nM
MDA-MB-435 [8]
  IC50: 8 nM
MDA-MB-435 [10]
  IC50: 490 nM

## COc1cc(NC(C)CCCNS(=O)(=O)c2ccc3ccccc3c2)c2ncccc2c1 (centres undefined)
MDA-MB-435 [5]
  inhibition at 10 µM: 16%
MDA-MB-435 [6]
  IC50: > 10000 nM
MDA-MB-435 [7]
  inhibition at 10 µM: 8%
MDA-MB-435 [8]
  IC50: > 10000 nM

Reference: ChEMBL document CHEMBL1133953, “Modulation of human mammary cell sensitivity to paclitaxel by new quinoline sulfonamides” (Bioorg Med Chem Lett, 2001)
